Results reported in ChEMBL document CHEMBL1151748, “Synthesis, modeling, and RET protein kinase inhibitory activity of 3- and 4-substituted beta-carbolin-1-ones” (J Med Chem, 2008).
Calls of active or inactive are those of the source. The calls are words filed in the database; no cut-off is given here.

Assays:
NIH3T3 [1] = assay: Antiproliferative activity against mouse NIH3T3 cells expressing RET C634R mutant associated with MEN2A syndrome after 72 hrs; details: NIH3T3, 72 h
NIH3T3 [2] = assay: Antiproliferative activity against mouse NIH3T3 cells after 72 hrs; details: NIH3T3, 72 h
[3] = molecular target: Proto-oncogene tyrosine-protein kinase receptor Ret (Homo sapiens, UniProt P07949); assay: Inhibition of recombinant RET active protein by immunoblotting
Proto-oncogene tyrosine-protein kinase receptor Ret, sequence (P07949 whole entry): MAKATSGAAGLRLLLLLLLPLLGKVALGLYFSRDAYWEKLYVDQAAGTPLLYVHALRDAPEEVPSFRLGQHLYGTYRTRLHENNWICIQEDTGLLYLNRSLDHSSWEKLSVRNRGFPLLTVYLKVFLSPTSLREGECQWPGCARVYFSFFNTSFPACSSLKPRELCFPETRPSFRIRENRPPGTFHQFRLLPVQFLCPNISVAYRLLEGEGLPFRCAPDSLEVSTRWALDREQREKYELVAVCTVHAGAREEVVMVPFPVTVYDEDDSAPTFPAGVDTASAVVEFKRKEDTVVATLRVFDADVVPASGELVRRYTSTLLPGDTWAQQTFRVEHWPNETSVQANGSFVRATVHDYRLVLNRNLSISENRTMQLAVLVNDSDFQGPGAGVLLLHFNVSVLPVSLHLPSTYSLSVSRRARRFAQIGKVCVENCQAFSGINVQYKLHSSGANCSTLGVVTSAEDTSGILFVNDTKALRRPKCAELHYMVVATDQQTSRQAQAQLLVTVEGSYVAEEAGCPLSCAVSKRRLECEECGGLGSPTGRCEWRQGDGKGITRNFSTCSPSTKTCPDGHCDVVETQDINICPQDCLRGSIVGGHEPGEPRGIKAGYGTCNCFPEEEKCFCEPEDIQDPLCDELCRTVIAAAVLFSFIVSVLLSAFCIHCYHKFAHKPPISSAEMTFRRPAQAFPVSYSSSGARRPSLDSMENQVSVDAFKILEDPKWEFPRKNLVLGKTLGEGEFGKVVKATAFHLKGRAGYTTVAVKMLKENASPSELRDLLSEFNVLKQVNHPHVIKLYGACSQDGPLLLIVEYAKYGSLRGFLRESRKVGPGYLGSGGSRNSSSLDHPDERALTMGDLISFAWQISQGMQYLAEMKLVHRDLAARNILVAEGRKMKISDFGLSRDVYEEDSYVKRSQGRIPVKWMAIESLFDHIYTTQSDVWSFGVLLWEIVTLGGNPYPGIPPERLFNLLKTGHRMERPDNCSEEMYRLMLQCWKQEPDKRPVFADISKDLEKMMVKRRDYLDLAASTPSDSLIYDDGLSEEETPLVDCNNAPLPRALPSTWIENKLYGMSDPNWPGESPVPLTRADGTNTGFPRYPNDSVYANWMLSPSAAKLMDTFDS

NIH3T3 [4] = assay: Antiproliferative activity against mouse NIH3T3 cells transfected with H-RAS oncogene after 72 hrs; details: NIH3T3, 72 h
NIH3T3 [5] = assay: Inhibition of RET oncoprotein expression in mouse NIH3T3 cells transfected with RET C634R mutant associated with MEN2A syndrome at 2.5 to 10 uM after 24 hrs by Western blot; type: functional, cell-based
Method in brief: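 NIH3T3MEN2A cells were exposed to compound or to DMSO vehicle for 24 h. Whole-cell lysates were Western blotted with anti-Ret (H300) and anti-phospho-Ret (Y1062) antibodies. Actin served as the loading control, and a lysate of untreated parental NIH3T3 cells was run alongside.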

| IC50 [3] [µM] | SMILES | IC50 (NIH3T3 [1]) [µM] | IC50 (NIH3T3 [2]) [µM] | IC50 (NIH3T3 [4]) [µM] | Activity (NIH3T3 [5]) |
| --- | --- | --- | --- | --- | --- |
| – | COc1cc2c3c(-c4ccc(O)cc4)c[nH]c(=O)c3n(Cc3ccccc3)c2cc1OC | 7.5 | 17.7 | – | – |
| > 0.6 | COc1cc2c3c(C)c[nH]c(=O)c3n(C)c2cc1OC | 5.6 | 10.6 | – | – |
| – | COc1cc2c3c(n(C)c2cc1OC)C(=O)NCC=C3c1ccc(O)cc1 | 14.4 | – | – | – |
| – | COc1cc2[nH]c3c(=O)[nH]c(-c4ccccc4)cc3c2cc1OC | 13.3 | – | – | – |
| – | COc1cc2[nH]c3c(c2cc1OC)C(c1ccc(O)cc1)=CCNC3=O | 19.8 | – | – | – |
| – | COc1cc2c3c(n(C)c2cc1OC)C(=O)NCC=C3C | 16.7 | – | – | – |
| 0.11 | COc1cc2[nH]c3c(=O)[nH]cc(-c4ccc(O)cc4)c3c2cc1OC | 4.7 | 13.9 | 13.5 | – |
| – | COc1ccc2c(c1)c1c(-c3ccc(O)cc3)c[nH]c(=O)c1n2C | 12.2 | 25 | > 30 | – |
| 0.25 | COc1cc2c3c(-c4ccccc4)c[nH]c(=O)c3n(C)c2cc1OC | 3.3 | 17.8 | 13.8 | – |
| – | COc1ccc(CN2CC=C(c3ccc(O)cc3)c3c(n(C)c4cc(OC)c(OC)cc34)C2=O)cc1 | 6.8 | – | – | – |
| – | COc1cc2c3c(n(C)c2cc1OC)C(=O)NCC=C3 | 7.8 | – | – | – |
| 0.09 | COc1cc2c3c(-c4cccc(O)c4)c[nH]c(=O)c3n(C)c2cc1OC | 3.2 | 6.7 | 6.1 | – |
| > 0.6 | COc1cc2c3ccn(Cc4ccccc4)c(=O)c3n(C)c2cc1OC | 15.9 | – | – | – |
| – | Cn1c2ccccc2c2c(-c3ccc(O)cc3)c[nH]c(=O)c21 | 17.3 | > 30 | > 30 | – |
| – | COc1cc2c3c(n(C)c2cc1OC)C(=O)N(C)CC=C3c1ccc(O)cc1 | 18.4 | – | – | – |
| – | COc1ccc(C2=CCNC(=O)c3c2c2cc(OC)c(OC)cc2n3C)cc1 | 9.9 | – | – | – |
| – | COc1cc2c3cc(-c4ccccc4)[nH]c(=O)c3n(C)c2cc1OC | 34.4 | – | – | – |
| – | COc1cc2c3c(-c4ccc(O)cc4)c[nH]c(=O)c3n(C)c2cc1OC | 1.95 | 7.2 | 6.6 | Active |
